Most compounds without a hit are left out; they make up all but 3.8% or so of the library.
FN deposit inh: inhibitors of fibronectin matrix deposition, primary screen, AH1F cells, Alexa488-fibronectin fluorescence, plate reader; AH1F fibroblasts, overnight; inhibition, % at 12.6 µM; actives 0.086% (n = 350,000); AID 743247, 2014;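 active = mean inhibition across replicates of 30% or more, regardless of how many single replicates reach that level; inconclusive = mean under 30% yet at least half of replicates reach 30%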;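 note: positive control wells lacked labelled fibronectin entirely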
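test system = AH1F fibroblasts assembling fluorescent fibronectin matrix | quantity = 10000 AH1F cells per well | buffer or medium = DMEM plus 2% serum, read in PBS | doses = single dose, pinned | incubation = 1 h cell attachment, overnight exposure to compound and label | detection = fluorescence at 485 nm excitation, 525 nm emission | read-out basis = inhibition from reduced deposited-fibronectin fluorescence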
FGF22 binding: binders of human FGF22 protein, primary screen, FGF22 synaptogenesis inhibitor project, biophysical, thermal shift, single point | Fibroblast growth factor 22 (Homo sapiens), Q9HCT0 | recombinant FGF22 thermal shift, SYPRO orange fluorescence; percent of sucrose octasulfate shift, DMSO zero | activity (Tm shift, normalised), % at 9.99 µM | actives 1.5% (n = 340,000) | AID 651658, 2012;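 active = mean Tm shift, scaled 0 neutral to 100 positive control, at about 1.3% or above, every replicate too, limit read from the data; inconclusive = no clear call, values can overlap the other calls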
Target sequence (Q9HCT0 whole entry, looked up): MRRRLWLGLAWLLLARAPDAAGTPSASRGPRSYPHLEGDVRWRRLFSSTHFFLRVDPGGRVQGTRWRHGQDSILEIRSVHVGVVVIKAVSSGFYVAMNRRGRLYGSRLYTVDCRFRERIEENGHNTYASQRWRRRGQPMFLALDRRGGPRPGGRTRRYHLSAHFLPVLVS
DENV2 CPE: inhibitors of DENV2 cytopathic effect, primary screen, cell-based, plate reader, single concentration; DENV2-infected cells, cytopathic effect rescue; CPE inhibition, % at 9.99 µM; actives 1.7% (n = 350,000); AID 651640, 2012; in the data active = CPE inhibition above about 20%, passing the limit was not always enough; inconclusive = no clear call, values can overlap the other calls; tested in BHK-21 cells;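 note: 0% = median of neutral control wells and 100% = median of positive control wells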
ARNT-TACC3 inh: disruptors of ARNT/TACC3 protein interaction, primary screen, biochemical, AlphaScreen, single concentration; inhibition, % at 9.99 µM; AlphaScreen His-ARNT PAS-B/GST-TACC3 binding, luminescence; TACC3 fragment carries E629A point mutation; AID 623870, 2012; actives 0.66% (n = 390,000);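 active = mean inhibition of replicates at least 50% and at least half of replicates each reaching 50%; inconclusive = half or more replicates reach 50% but mean below 50%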;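 note: 0% = complete ARNT plus TACC3 wells and 100% = ARNT alone without TACC3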
SIRT5 inh: SIRT5 desuccinylase inhibitors, primary screen, biochemical, fluorescence imaging, single point, set 5; NAD-dependent protein deacylase sirtuin-5, mitochondrial (Homo sapiens), Q9NXA8; Purified SirT5, succinyl-peptide AMC, trypsin-coupled fluorescence; inhibition, % at 15 µM; actives 1.1% (n = 330,000); in the data active = inhibition above about 15%; inconclusive = no clear call, values can overlap the other calls
Target sequence (Q9NXA8 whole entry, looked up): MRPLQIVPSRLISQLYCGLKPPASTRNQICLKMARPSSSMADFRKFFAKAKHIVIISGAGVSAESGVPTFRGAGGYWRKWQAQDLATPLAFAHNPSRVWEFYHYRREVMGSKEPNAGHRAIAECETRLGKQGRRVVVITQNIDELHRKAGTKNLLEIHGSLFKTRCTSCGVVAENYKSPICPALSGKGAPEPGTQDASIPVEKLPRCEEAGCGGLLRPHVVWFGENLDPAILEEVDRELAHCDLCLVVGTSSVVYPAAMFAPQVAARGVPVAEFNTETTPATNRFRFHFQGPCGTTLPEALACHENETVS
XiGFP reactiv: activators of inactive X chromosome reactivation, primary screen, imaging, XiGFP fibroblasts, GFP high-content imaging, set 2 | XiGFP mouse fibroblasts, % GFP-positive cells imaging, 3 d; cells co-treated with 5-aza-dC sensitizer; scaled so ellipticine positive control = 100% | actives 0.055% (n = 360,000) | AID 743238, 2013 | activation, % at 7.58 µM;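 active = mean normalized replicate activation at least 10% and every replicate at or above 10%; inconclusive = only one of the two criteria met; inactive = mean below 10% and not all replicates reach 10%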;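 note: 0% = median of on-plate neutral control wells and 100% = ellipticine 6 µM median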
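Assay system: SV40-immortalized XiGFP fibroblast cells, line 68-5-11; buffer or medium: DMEM plus 5-aza-dC sensitizer; compound: one concentration, pinned; timing: compounds 3 days, fix/stain 15 min at room temperature; benchmarks: positive control ellipticine, 6 µM final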
Numbers without * were called inactive; ? = inconclusive; nt = no result shown; ! = not active in a repeat.

SMILES | FN deposit inh | FGF22 binding | DENV2 CPE | ARNT-TACC3 inh | SIRT5 inh | XiGFP reactiv
O=S(=O)(NCC[C@H]1CC[C@@H](NS(=O)(=O)c2ccccc2Cl)[C@@H](CO)O1)c1ccc(F)cc1 | nt | 0 | 17 | -4 | 0 | 0
Cc1ccc(S(=O)(=O)Nc2cccnc2Oc2ccc(Cl)cc2)cc1 | -17 | 0 | -1 | 3 | -1 | 0
CC(NC(=O)COC(=O)C12CC3CC(CC(O)(C3)C1)C2)c1ccccc1 (stereo not given) | -8 | 43* | 10 | -2 | nt | 0
NS(=O)(=O)c1ccc(CCNC(=O)c2cc(-c3ccccn3)nc3ccc(Br)cc23)cc1 | nt | 43* | 3 | 0 | 1 | 0
Cc1nn(-c2ccccc2)c2sc(C(=O)OCn3nnc4ccccc4c3=O)cc12 | 0 | 0 | -5 | -7 | 17* | 0
COC(=O)[C@@]12C[C@@H](CC(=O)NCc3cccc4ccccc34)C(=O)N(Cc3cccc4ccccc34)C1=CCC(C)(C)C2 | -6 | 0 | -7 | nt | -1 | 0
COc1ccc(S(=O)(=O)N(C)C[C@@H]2Oc3c(NC(=O)Nc4ccc5c(c4)OCO5)cccc3C(=O)N([C@@H](C)CO)C[C@@H]2C)cc1 | nt | 0 | 27* | -1 | 4 | 0
O=C(Nc1ccn(Cc2c(F)c(F)cc(F)c2F)n1)c1ccc(COc2ccccc2Cl)cc1 | nt | 0 | 14 | 17 | 4 | nt
O=C(O)c1cccc(NC(=S)NC(NC(=O)c2ccccc2[N+](=O)[O-])C(Cl)(Cl)Cl)c1 (stereo not given) | -6 | 0 | 3 | -2 | -3 | 0
Cc1cc(SCC(=O)OCC(=O)N(C)C2CCS(=O)(=O)C2)c(C)cc1Br (stereo not given) | 6 | 0 | 5 | 0 | 19* | 0
Cc1cc(C)nc(NC(=O)c2ccc(COc3ccccc3Cl)cc2)c1 | -1 | 44* | -6 | nt | -5 | 0
CC(=O)OC1CCC2(C)C(CCC3C2CC(=O)C2(C)C3CC(C(C(C)=O)C(C)=O)C2C(C)=O)C1 (stereo not given) | 13 | 0 | -7 | -2 | 0 | 0
CC(C)NC(=O)Nc1cccc2c1O[C@@H](CN(C)C(=O)NC(C)C)[C@@H](C)CN([C@@H](C)CO)C2=O | nt | 0 | 66* | 0 | 2 | 0
COCCCNC(=O)C[C@@H]1C[C@@]2(C(=O)OC)CC(C)(C)CC=C2N(Cc2ccc3c(c2)OCO3)C1=O | 5 | 0 | 13 | nt | -1 | 0
Nc1[nH]c(C(=O)c2ccc(Br)cc2)c(-c2ccc(Cl)cc2)c1C(=O)NCCc1c[nH]c2ccccc12 | 8 | nt | 44* | nt | -1 | 0
COc1ccc(S(=O)(=O)Nc2cccc3c2O[C@H](CN(C)Cc2ccc4c(c2)OCO4)[C@@H](C)CN([C@H](C)CO)C3=O)cc1 | nt | 0 | 3 | nt | nt | -1
O=C(CN1CCNC(=O)C1)NCCc1ccc(Cl)cc1Cl | -3 | 0 | 2 | 0 | -1 | 0
CCO[C@H]1OC(C(=O)N2CCOCC2)=C[C@@H](c2cn(C(C)=O)c3ccccc23)[C@@H]1CCCO | -2 | 0 | 27*! | -2 | -5 | 0
CC(C)OC(=O)c1ccc(NCc2cc(O)ccc2O)cc1 | 10 | 0 | 51* | 9 | nt | 1
COCCNC(=O)C1(C)CCCN(C(=O)c2ccc(C(F)(F)F)cc2)C1 (stereo not given) | -4 | 0 | 50* | nt | -7 | 0
O=C(C[C@H]1C=C[C@H](NC(=O)Cc2ccccn2)[C@@H](CO)O1)NCCc1ccncc1 | -2 | 0 | 23* | 27 | 11 | 0
Nc1nc(SCCO)[nH]c(=O)c1NC(=O)c1ccccc1F | -6 | 44* | 10 | 1 | 0 | 0
O=C(COc1ccc(F)cc1)Nc1ccc2c(c1)OCCO2 | -2 | 0 | 102* | nt | 3 | 0
COc1ccccc1C(CNc1ncnc2sc(C)c(C)c12)N(C)C (stereo not given) | -3 | 0 | 46* | 3 | -1 | 0
COc1cc(C(=O)NCc2nnc(SCC(=O)Nc3cc(C)on3)o2)cc(OC)c1OC | nt | 1 | -3 | 3 | -4 | 0
SMILES | FN deposit inh | FGF22 binding | DENV2 CPE | ARNT-TACC3 inh | SIRT5 inh | XiGFP reactiv
CCS(=O)(=O)Nc1ccc2c(c1)C(=O)N(C)C[C@@H](OC)[C@@H](C)CN(C(=O)C1CC1)[C@@H](C)CO2 | -6 | 0 | 0 | -7 | -4 | 0
O=C(Nc1cccc(F)c1)N1[C@@H]2CNC[C@H]1C2c1ccc(-c2cccc(F)c2)cc1 (stereo not given in full) | -3 | nt | 0 | nt | 6 | 0
COc1ccc2c3c(n(C)c2c1)[C@@H](CO)N(C(C)=O)CC31CN(C(=O)c2ccccc2)C1 | nt | nt | nt | nt | nt | 0
COc1ccc(CN(C)C[C@H]2Oc3ccc(NC(=O)C4CCCCC4)cc3CC(=O)N([C@@H](C)CO)C[C@H]2C)cc1 | nt | 1.7* | -2 | -2 | 4 | -1
O=S(=O)(N[C@H]1CC[C@H](CCn2cc(-c3cccnc3)nn2)O[C@@H]1CO)c1ccccc1 | nt | 0 | 29* | 0 | -2 | 0
C[C@@H]1CN([C@@H](C)CO)C(=O)Cc2cc(NC(=O)Nc3ccc(C(F)(F)F)cc3)ccc2O[C@@H]1CN(C)CC1CC1 | nt | 0 | 9 | 13 | -4 | -1
COc1ccc2c3c([nH]c2c1)[C@@H](CO)N(Cc1ccc(F)cc1)CC31CCN(C(=O)NC(C)C)CC1 | nt | 0 | 9 | nt | -1 | 0
C/C=C/c1ccc([C@H]2[C@@H](C#N)N(C(=O)CN3CCOCC3)[C@H]2CO)cc1 | 2 | 0 | -1 | 3 | -1 | 0
CCSc1nnc(NC(=O)c2ccc(Br)s2)s1 | nt | nt | nt | -11 | nt | nt
CC(C)NC(=O)N(C)C[C@H]1Oc2ncc(C#CCc3ccccc3)cc2C(=O)N([C@@H](C)CO)C[C@H]1C | -7 | 1 | -6 | 3 | 5 | -1
COc1ccc(S(=O)(=O)Nc2ccc3c(c2)C(=O)N([C@@H](C)CO)C[C@H](C)[C@@H](CN(C)C(=O)Nc2cccc4ccccc24)OCCCC[C@@H](C)O3)cc1 | nt | 0 | 26* | nt | 3 | -1
CN1C(=O)c2cc(NC(=O)Cc3cccs3)ccc2OC[C@H]2O[C@H](CC(=O)N[C@H]3CCN(Cc4ccccc4)C3)CC[C@@H]21 | -5 | 0 | -1 | 8 | 4 | 0
CN1C(=O)c2cc(NC(=O)C3CC3)ccc2OC[C@@H]2O[C@@H](CC(=O)NCC3CCCCC3)CC[C@H]21 | 6 | 0 | -2 | -4 | -5 | 0
Cc1cc(C)c(S(=O)(=O)N2CCCOC2CNC(=O)C(=O)NCCCn2ccnc2)c(C)c1 (stereo not given) | 3 | 0 | 1 | -17 | 1 | 0
CCCNC(=O)C[C@H]1CC[C@@H]2[C@@H](COc3ccc(NC(=O)CC)cc3C(=O)N2C)O1 | 1 | 0 | 4 | -4 | 3 | 0

Source: PubChem (Broad Institute)
